The sample as a whole holds a higher share of hits than the screen did.
HEK293 NFkB inh: inhibitors of the PMA/ionomycin-induced NF-kB reporter in HEK293 cells | HEK-293 NF-kB luciferase reporter, luminescence | inhibition, % at 3 µM | 0.21% of 62,000 active;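 active = inhibition above the mean of all tested compounds plus 3 SD, cut at about 40% in these data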
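Signal: luciferase luminescence; Material: HEK-293 cells with stable firefly luciferase reporter driven by four HIV NF-kB elements; Probe or stimulus: PMA with ionomycin; Replication: tested once; Times: 1 h compound pretreatment, then 16 h stimulation at 37 °C, 5% CO2; Benchmarks: DMSO and 10 µM reference inhibitor; Evaluation: per-plate % inhibition versus controls.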
hDAT+cocaine: human DAT dopamine uptake with cocaine, either direction; Q01959; B-score at 10 µM; AID 449768; 1.3% of 110,000 active; LLC-PK1 hDAT cells, [14C]-dopamine uptake with cocaine IC80; actives deviate in either direction;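 active = Z score or B-score, a plate-position-corrected score, falls beyond the plate's 99.7% confidence bounds, in either direction; inactive = both scores lie inside the 99.7% bounds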
Target sequence (Q01959 whole entry, looked up): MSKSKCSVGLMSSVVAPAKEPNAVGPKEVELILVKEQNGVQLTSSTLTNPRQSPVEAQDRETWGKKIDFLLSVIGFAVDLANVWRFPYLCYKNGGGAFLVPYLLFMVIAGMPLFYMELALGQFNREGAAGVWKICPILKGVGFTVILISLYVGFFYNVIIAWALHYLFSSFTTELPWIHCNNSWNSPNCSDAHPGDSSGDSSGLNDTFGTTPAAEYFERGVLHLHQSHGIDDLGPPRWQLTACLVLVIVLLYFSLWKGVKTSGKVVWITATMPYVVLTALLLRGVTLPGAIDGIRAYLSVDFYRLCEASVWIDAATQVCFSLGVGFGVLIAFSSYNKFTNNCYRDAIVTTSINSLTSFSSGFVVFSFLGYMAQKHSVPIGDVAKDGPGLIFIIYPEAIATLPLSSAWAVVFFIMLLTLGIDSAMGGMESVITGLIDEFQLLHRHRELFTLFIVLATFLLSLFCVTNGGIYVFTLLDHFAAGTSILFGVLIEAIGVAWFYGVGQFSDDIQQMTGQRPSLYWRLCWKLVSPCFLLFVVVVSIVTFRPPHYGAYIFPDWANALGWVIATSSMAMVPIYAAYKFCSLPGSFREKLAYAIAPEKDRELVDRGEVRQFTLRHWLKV
D1 allo mod: allosteric modulators of human D1 dopamine receptor. HEK293 D1, CRE-luciferase, dopamine EC30 potentiation; actives deviate in either direction. B-score at 10 µM. 5.9% of 58,000 active. AID 641;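 active = luminescence count or its row- and column-corrected plate score outside the 99.7% band of the plate's sample wells, on either side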
Ec RNAP inh: inhibitors of Escherichia coli RNA polymerase; E. coli RNA polymerase, fluorescence transcription assay; 0.2% of 62,000 active; inhibition, %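 (tested at 10 µM)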; P0A8V2; in the data active = inhibition above about 20%
AP complement: orthogonal test for alternative complement pathway inhibitors | Human serum alternative complement pathway, LPS-coated ELISA, C3 deposition; tested in compound mixtures | inhibition, % at 5 µM | 0.08% of 62,000 active | AID 1235;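 active = inhibition above 30% in each of the two pooled mixtures holding the compound, so the lower value exceeds 30%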
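Test system: human serum alternative complement pathway, C3 deposition on LPS-coated wells; also added: Plate-bound LPS; doses: 5 µM per compound in ten-compound mixtures; schedule: 1 h at 37 °C; detection: Anti-C3 ELISA, OD 450 nm; evaluation: percent inhibition of C3 deposition onto LPS; repeats: two pool placements per compound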
A number is an active result; . = inactive; / = no result given.

SMILES	HEK293 NFkB inh	hDAT+cocaine	D1 allo mod	Ec RNAP inh	AP complement
O=C(CCCNS(=O)(=O)c1cccc2nsnc12)NCc1ccc(F)cc1	.	.	.	28.3	.
COc1ccccc1OCC(=O)Nc1ccc(S(=O)(=O)Nc2nc(C)cc(C)n2)cc1	.	3.5	.	21	.
CC(C)c1[nH]c(=O)c(C#N)c2c1COC(C)(C)C2	/	.	/	/	/
COc1ccc2c(c1)-c1ccccc1S(=O)(=O)N2C(C)=O	.	.	/	29	.
Cc1ccc(Nc2nc(N)nc(CN3CCN(C)CC3)n2)cc1	.	.	.	21	.
COc1c(F)c(F)c(C(=O)Nc2ccc(N3CCN(Cc4ccccc4)CC3)cc2)c(F)c1F	/	.	/	/	/
O=C(CCCc1c[nH]c2ccccc12)N1CCN(c2ccc(N3CCOCC3)nn2)CC1	.	2.51	.	.	.
CCN(CC)S(=O)(=O)c1ccc(Cl)c(C(=O)NC)c1	.	.	-5.2	.	.
COCCNC(=O)C(C)OC(=O)c1cc2occc2n1C (stereo unspecified)	.	.	.	.	.
Cc1cc(OCCN2CCOCC2)nc2ccccc12	/	.	/	30	.
CCc1nnc(NC(=O)c2cc(S(=O)(=O)N(CC)CC)ccc2Cl)s1	/	.	/	/	/
Cn1c(C(=O)N2CCN(c3ccc(F)cc3)CC2)cc2c(=O)n(C)c3ccccc3c21	.	/	.	.	.
COCCn1ccc(O)c(Cc2ccc(Cl)cc2)c1=O	/	.	/	/	/
O=C(C1CCCCC1)N1CCCC(c2nc3c(nnn3Cc3ccccc3)c(=O)[nH]2)C1 (stereo unspecified)	.	2.37	/	.	.
CCOc1ccc(-n2cc(C(=O)N3CCCCCC3)c3cc(OC)c(OC)cc3c2=O)cc1	.	2.86	.	.	.
CNC(=O)CSc1nc2nc(C)cc(C)n2n1	/	.	/	/	/
CC(C)c1onc(C(=O)N2CCN(Cc3ccccc3)CC2)c1[N+](=O)[O-]	/	.	/	/	/
CCSc1ccccc1C(=O)NCc1ccc(S(N)(=O)=O)cc1	.	.	-3	.	.
c1coc(CNc2nc3nonc3nc2NCc2ccco2)c1	.	.	.	.	.
O=C(Nc1ccc(N2CCCC2)cc1)c1cccc(F)c1	.	.	-4.93	.	.
CCOC(=O)c1cnc(SC2CCc3ccccc3C2=O)nc1N (stereo unspecified)	.	2.74	.	.	.
CCOC(=O)N1CCN(c2ncnc3c2[nH]c2ccc(OC)cc23)CC1	/	3.5	.	.	.
C#Cc1ccc([C@H]2C=C(C(=O)NC3CC3)O[C@@H](OCC)[C@@H]2CCCO)cc1	/	.	/	/	/
CCOC(=O)CN1C(=O)N[C@@H](c2cccc(C(F)(F)F)c2)C(C(=O)OC)=C1C	/	.	/	/	/
Cc1ccc(C)c(S(=O)(=O)NCc2ccc(C(=O)N3CCC(Cc4ccccc4)CC3)cc2)c1	/	3.48	/	/	/
SMILES	HEK293 NFkB inh	hDAT+cocaine	D1 allo mod	Ec RNAP inh	AP complement
COc1ccccc1Nc1nc(N)nc(CN2CCc3ccccc3C2)n1	.	.	.	/	/
CCN1CCN(c2ccc(NC(=O)CCc3c(C)nc4c(-c5ccccc5)c(C)nn4c3C)cc2)CC1	/	2.52	/	/	/
O=C(OCc1ccc(Cl)cc1Cl)c1cccnc1Cl	/	-8.56	/	/	/
Cc1noc2ncnc(Sc3ccccc3Cl)c12	/	.	/	/	/
Nc1ccc(-c2nc3c(Cl)cc(N)cc3[nH]2)cc1	.	.	-2.62	.	.
CCCC(=O)Nc1cc(-c2cn3cccnc3n2)ccc1OC	.	.	-3.44	.	.
C=CCN1C(=O)C(Cc2ccc(OC)cc2)S/C1=N/N=C/c1ccco1 (stereo unspecified)	/	.	/	/	/
Cn1c(SCc2cccc(Cl)c2)nc(C(F)(F)F)cc1=O	/	.	/	/	/
CCN(CC)C(=O)Oc1ccc2c(=O)c(-c3ccc(OC)cc3)c(C)oc2c1	.	3.22	.	.	.
Cc1nc(NCC2CCCO2)c2oc3ccccc3c2n1 (stereo unspecified)	.	.	/	.	.
CC(C)Nc1ccc(C(CC(N)=O)NC(=O)Cc2ccc(Br)cc2)cc1[N+](=O)[O-] (stereo unspecified)	/	.	/	/	/
Cc1ccc(S(=O)(=O)Nc2ccc(O)c3ncccc23)cc1	/	.	/	/	/
CCN1CCN(c2ccc(NC(=O)c3cccc(OCc4ccccc4)c3)cc2)CC1	/	.	/	/	/
CCC(NC(=O)NCc1cccnc1)(C(F)(F)F)C(F)(F)F	.	.	.	.	.
CCOC(=O)Cn1cc(C=O)c2ccccc21	/	-10.2	/	/	/
CCOC(=O)N1CCN(C(=O)c2sc3nc(-c4ccc(F)cc4)cn3c2C)CC1	.	/	/	.	.
O=C1CSC(c2cn(-c3ccccc3)nc2-c2cccs2)N1CC1CCCO1 (stereo unspecified)	.	2.74	.	.	.
CCSc1nnc(-c2sc3nnc(-c4ccccc4)c(-c4ccccc4)c3c2N)o1	/	1.58	/	/	/
CCc1ccc(NCc2nc3ccccc3c(=O)[nH]2)cc1	/	-9.2	/	/	/
CCOC(=O)C1CCN(c2c(NCc3ccc(C(=O)NC(C)CC)cc3)c(=O)c2=O)CC1 (stereo unspecified)	.	.	-3.2	.	.
Cc1ccc(SC[C@H](c2ccccc2)N2CCN(CC(C)C)CCC2=O)cc1	/	.	/	/	/
c1ccc2nc(-c3nc4ccccc4[nH]3)ccc2c1	.	.	-4.8	.	.
COc1ccc(OC)c(NC(=O)CN2C(=O)c3ccccc3S2(=O)=O)c1	.	.	.	.	.
CCC(C(=O)OCC(=O)Nc1c(C)n(C)n(-c2ccccc2)c1=O)c1ccccc1 (stereo unspecified)	.	.	.	.	.
CCOc1ccc(OCc2cccc(C(=O)O)c2)cc1	96.8	.	-4.51	.	.
SMILES	HEK293 NFkB inh	hDAT+cocaine	D1 allo mod	Ec RNAP inh	AP complement
CCOc1ccc(NC(=O)c2cnsn2)cc1	.	.	-4.92	.	.
Fc1ccccc1N1CCN(CCCNc2ccc3nncn3n2)CC1	.	.	-6.1	.	.
Cc1cccc(Cn2c(=O)n(CCCC(=O)NCc3ccco3)c(=O)c3ccccc32)c1	.	/	.	.	.
O=C(NCCc1csc(-c2ccc(C(F)(F)F)cc2)n1)c1cccs1	/	2.1	/	/	/
COc1cc(-c2nnc3sc(-c4ccccn4)nn23)cc(OC)c1OC	.	/	.	.	.
COc1ccc(OC)c(S(=O)(=O)N2CCC(C(=O)N3CCN(Cc4ccccc4)CC3)CC2)c1	.	.	-5.07	.	.
O=C1Nc2cc(Cl)ccc2Nc2cscc21	/	.	/	/	/
CCCc1cc(=O)n2[nH]c(NCc3c(F)cccc3Cl)nc2n1	.	.	.	.	.
CCNc1nc(CC)nc2c1oc1ccccc12	.	.	/	.	.
c1coc(CNc2nc(N3CCCCC3)nc3ccccc23)c1	.	.	-3.7	.	.

Screening data: PubChem, several laboratories
